KDM4C inh = blocks human GASC-1 (KDM4C) demethylase activity; hit rate 0.15% among 96,000; GST-KDM4C 2-372, H3K9me3 peptide, LANCE TR-FRET; Q9H3R0; inhibition, % at 12.5 µM; AID 720574;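 active = mean replicate inhibition above about 25%, with at least 55% of replicates also reaching it, limit read from the data, passing the limit was not always enough; inconclusive = only one of those two conditions met; inactive = neither condition met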
Target sequence (Q9H3R0 2-372 limits assumed): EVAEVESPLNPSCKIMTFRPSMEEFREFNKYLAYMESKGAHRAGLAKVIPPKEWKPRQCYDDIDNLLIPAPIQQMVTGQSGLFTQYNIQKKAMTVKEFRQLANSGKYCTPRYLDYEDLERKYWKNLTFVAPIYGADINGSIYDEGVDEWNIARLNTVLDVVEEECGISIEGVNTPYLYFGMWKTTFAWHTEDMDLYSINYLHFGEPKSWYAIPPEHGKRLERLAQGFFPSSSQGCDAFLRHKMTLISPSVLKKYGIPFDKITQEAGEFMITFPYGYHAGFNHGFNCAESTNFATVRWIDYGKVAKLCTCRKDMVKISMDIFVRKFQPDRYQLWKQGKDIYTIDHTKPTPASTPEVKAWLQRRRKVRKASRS
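Test system: N-terminal GST-fused human GASC-1 (KDM4C) fragment, residues 2-372; quantity: GASC-1 enzyme at 10 nM final in reaction; dosing: single dose; schedule: 30 min demethylation and 1 h detection at room temperature; signal: LANCE TR-FRET, excitation 340 nm, emissions 618 and 671 nm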
Pf Dd2 inh = blocks growth of Plasmodium falciparum Dd2 parasites; P. falciparum Dd2 growth, SYBR Green, 72 h; active compounds read low; activity change, % at 10 µM; hit rate 2.3% among 94,000; AID 1159554; in the data active = activity change below about -80%; inconclusive = no clear call, values can overlap the other calls
T cruzi growth-1 = T. cruzi proliferation inhibition; T. cruzi beta-gal in NIH3T3, GalScreen luminescence, 90 h; AID 624255; hit rate 5.9% among 77,000; inhibition, % at 8.34 µM;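 active = mean inhibition above about 93%, with at least 55% of replicates each passing it, limit read from the data, passing the limit was not always enough; inconclusive = only one of those two conditions holds; inactive = neither condition holds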
IDH1 mut inh = IDH1 R132H (human) inhibition; O75874; IDH1 R132H reductase, diaphorase/resazurin fluorescence, 60 min; inhibition, % at 10 µM; hit rate 0.18% among 70,000; in the data active = inhibition above about 34%; inconclusive = no clear call, values can overlap the other calls; inactive = below about 11%;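 note: 0% = DMSO and 100% = no enzyme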
Target sequence (O75874 whole entry R132H): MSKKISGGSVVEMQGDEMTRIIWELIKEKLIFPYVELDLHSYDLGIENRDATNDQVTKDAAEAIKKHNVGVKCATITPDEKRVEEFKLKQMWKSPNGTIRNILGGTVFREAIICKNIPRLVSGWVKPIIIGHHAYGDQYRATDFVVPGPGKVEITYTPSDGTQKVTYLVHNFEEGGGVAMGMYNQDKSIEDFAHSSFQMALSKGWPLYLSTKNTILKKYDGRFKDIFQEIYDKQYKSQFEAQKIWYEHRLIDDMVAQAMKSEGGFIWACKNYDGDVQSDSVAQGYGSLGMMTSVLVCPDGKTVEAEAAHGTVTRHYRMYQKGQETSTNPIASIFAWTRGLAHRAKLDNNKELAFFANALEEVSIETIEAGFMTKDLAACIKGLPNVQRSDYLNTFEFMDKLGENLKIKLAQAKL
T cruzi growth-2 = Trypanosoma cruzi proliferation inhibition; shares compounds with T cruzi growth-1; T. cruzi beta-gal in NIH3T3, GalScreen luminescence, 90 h; inhibition, % at 8.35 µM; hit rate 72% among 5,600; AID 651739;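 active = mean replicate inhibition above about 95% and at least 55% of replicates individually reaching it, limit read from the data; inconclusive = only one of the two criteria is met; inactive = neither criterion is met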
T cruzi growth-3 = inhibitors of T. cruzi proliferation. AID 651740. hit rate 21% among 5,600. inhibition, % at 2.09 µM. T. cruzi beta-gal in NIH3T3, GalScreen luminescence, 90 h. shares compounds with T cruzi growth-1;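 active = mean inhibition above about 95%, with at least 55% of replicates also reaching it, limit read from the data; inconclusive = meets just one of the two conditions; inactive = meets neither condition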;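 note: plate controls were neutral control median for no effect and positive control median for full effect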
3T3 cytotox = kills mouse NIH/3T3 fibroblasts; shares compounds with T cruzi growth-1; NIH/3T3 viability, CellTiter-Glo ATP luminescence, 90 h; cytotoxicity (signal decrease), % at 8.35 µM; hit rate 14% among 5,600;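 active = mean signal decrease across replicates above about 35% based on untreated-well scatter, with enough replicates individually passing, limit read from the data; inconclusive = no rule stated though some were filed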;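 note: 0% = median of neutral control wells and 100% = median of positive control wells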
3T3 cytotox 2 = NIH/3T3 (mouse) viability loss. AID 651744. NIH/3T3 viability, CellTiter-Glo ATP luminescence, 90 h. inhibition, % at 24.9 µM. shares compounds with T cruzi growth-1. hit rate 56% among 5,600;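 active = mean loss of cell viability signal at or above a set limit, and enough replicates individually reaching it; inconclusive = meets only the mean limit or only the replicate share; inactive = meets neither condition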;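 note: 0% = median of neutral control wells and 100% = median of positive control wells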
Active calls of the source: *; u = inconclusive; x = no result shown; + = active, no number. Hits are enriched below; roughly 5.8% of the tested compounds scored in any of these assays.

SMILES	KDM4C inh	Pf Dd2 inh	T cruzi growth-1	IDH1 mut inh	T cruzi growth-2	T cruzi growth-3	3T3 cytotox	3T3 cytotox 2
C[C@@H]1CN([C@@H](C)CO)C(=O)c2cccc(NC(=O)Nc3ccc(C(F)(F)F)cc3)c2O[C@@H]1CN(C)Cc1ccc(Oc2ccccc2)cc1	x	-71.6	123.9*	x	87.4	111.0*	59.5*	105.2*
O=C(C[C@H]1CC[C@H]2[C@@H](COC[C@@H](O)CN2S(=O)(=O)c2cccc(F)c2)O1)Nc1ccc(-c2ccccc2)cc1	-0.6	-15.3	74.4	x	x	x	x	x
O=C(NCc1ccccn1)c1cc(-c2cccnc2)nc2ccc(Br)cc12	x	x	x	0.4	x	x	x	x
CN1C(=O)c2cc(NC(=O)c3cccc(Cl)c3)ccc2OC[C@@H]2O[C@@H](CC(=O)NC3CCCCC3)CC[C@H]21	2.6	-7.5	96.4*	x	u	43.0	9.1	u
O=C(Cn1cnc([N+](=O)[O-])n1)Nc1ccc(Cl)cc1C(F)(F)F	x	x	x	-0.1	x	x	x	x
COc1ccc(OC(=O)N(C)C[C@@H]2OCc3cn(nn3)CCCC(=O)N([C@H](C)CO)C[C@@H]2C)cc1	-0.7	15.0	112.6*	-0.2	42.1	-17.0	5.1	4.2
O=C(Nc1ccccc1)N1CCCCN2[C@H](CO)[C@H](c3ccc(C4=CCCCC4)cc3)[C@@H]2C1	0.6	8.1	u	x	115.3*	64.5	-6.9	93.6*
COc1ccc(S(=O)(=O)N2CCOCC2)cc1C(=O)NCCN1CCOCC1	x	x	x	-0.3	x	x	x	x
COc1ccc(CCNc2ncnc3scc(-c4cccs4)c23)cc1OC	x	x	x	3.2	x	x	x	x
C=C1c2c(Cl)ccc(O)c2C(=O)C2C(=O)[C@]3(O)C(=O)C(C(N)=O)C(=O)[C@@H](N(C)C)[C@@H]3[C@@H](O)C12 (stereo partly specified)	x	x	x	-0.4	x	x	x	x
CCCC#Cc1ccc([C@H]2[C@@H](C#N)N(C(=O)C3CC3)[C@H]2CO)cc1	0.4	-37.8	u	x	u	u	5.7	41.2*
Cc1cc(Br)c(NC(=O)CSc2nc3ccccc3[nH]2)cc1C	x	x	x	-0.4	x	x	x	x
COc1ccccc1CNC(=O)C[C@H]1CC[C@H]2[C@@H](COC[C@@H](O)CN2Cc2cccc(-c3ccncc3)c2)O1	1.2	x	112.7*	x	82.2	81.5	6.4	30.9*
COc1cccc(C(=O)Nc2ccc3c(c2)OC[C@H](C)N(CCc2ccccc2)C[C@H](C)[C@@H](OC)CN(C)C3=O)c1	-2.3	-52.4	115.7*	-0.1	103.3*	77.3	-6.4	8.0
CN1C(=O)c2cc(NC(=O)c3ccc(F)c(F)c3)ccc2OC[C@H]2O[C@@H](CC(=O)N[C@H]3CCN(Cc4ccccc4)C3)CC[C@@H]21	1.1	x	94.2	x	x	x	x	x
COc1ccccc1-c1cnc2c(c1)C(=O)N([C@H](C)CO)C[C@H](C)[C@@H](CN(C)Cc1cccc(F)c1)O2	0.4	-46.6	u	-0.6	102.1*	63.1	-2.8	41.9*
C[C@@H]1CN([C@@H](C)CO)C(=O)CCCn2cc(nn2)CO[C@H]1CN(C)C(=O)c1ccc(N2CCN(C)CC2)cc1	-1.1	-1.9	u	-0.2	35.0	5.1	-23.0	1.3
CCC(C)C(O)C(C)(O)/C=C/C1=CC2=C(Cl)C(=O)C(C)(O)C(OC(C)=O)C2CO1 (stereo unspecified)	x	x	x	2.5	x	x	x	x
CC1=CC(=O)CC2C1(C)CCC(C)C2(C)CC/C(C)=C\C(=O)O (stereo unspecified)	x	x	x	3.8	x	x	x	x
Cc1ccc(S(=O)(=O)Nc2ccc3c(c2)C(=O)N([C@@H](C)CO)C[C@@H](C)[C@H](CN(C)S(=O)(=O)c2ccc(F)cc2)OCCCC[C@H](C)O3)cc1	0.2	-35.7	121.3*	-1.0	109.9*	41.2	2.3	1.8
C[C@H]1CCCCO[C@H](CN(C)Cc2ccc(Cl)c(Cl)c2)[C@@H](C)CN([C@@H](C)CO)C(=O)c2cc(NC(=O)Nc3ccc4c(c3)OCO4)ccc2O1	-1.9	-56.4	68.3	x	x	x	x	x
C[C@H](CO)N1C[C@H](C)[C@H](CN(C)Cc2ccc(C(=O)Nc3ccccc3N)cc2)Oc2c(NC(=O)Nc3ccc(C(F)(F)F)cc3)cccc2C1=O	-2.4	-76.9	87.2	x	x	x	x	x
COc1ccccc1CNC(=O)C[C@@H]1C[C@@H]2c3cc(NC(=O)NC4CCCC4)ccc3O[C@@H]2[C@@H](CO)O1	-0.5	-7.5	111.3*	-3.4	84.9	1.4	-20.9	-1.0
N#C[C@@H]1[C@@H](c2ccc(C#Cc3cccc(F)c3)cc2)[C@@H](CO)N1C(=O)C1CCCC1	-0.7	-24.7	100.4*	x	107.4*	65.0	8.6	63.6*
CO[C@H]1CN(C)C(=O)c2ccc(NS(=O)(=O)c3cccc(F)c3)cc2OC[C@@H](C)N(Cc2cc(F)ccc2F)C[C@@H]1C	-1.1	-7.2	x	0.1	x	x	x	x
SMILES	KDM4C inh	Pf Dd2 inh	T cruzi growth-1	IDH1 mut inh	T cruzi growth-2	T cruzi growth-3	3T3 cytotox	3T3 cytotox 2
COc1ccc(C#Cc2ccc3c(c2)O[C@H](CN(C)C(=O)NC2CCCCC2)[C@@H](C)CN([C@H](C)CO)S3(=O)=O)cc1	-5.5	-50.3	u	0.3	106.3*	62.7	-18.2	32.6*
CCOC(=O)c1ccccc1NC(=O)CC1Sc2ccc(C(F)(F)F)cc2NC1=O (stereo unspecified)	x	x	x	-0.2	x	x	x	x
O=S(=O)(Cc1ccccc1)N1CCCCN2[C@H](C1)[C@H](c1ccc(-c3ccccc3)cc1)[C@@H]2CO	-0.8	-42.9	117.7*	x	105.2*	62.1	28.1	103.6*
COc1ccc(S(=O)(=O)N(C)C[C@@H]2Oc3cc(-c4ccccc4OC)ccc3S(=O)(=O)N([C@@H](C)CO)C[C@H]2C)cc1	0.1	u	124.8*	x	105.6*	86.8	u	51.1*
CC(=O)OCC/C(=C\CC1(O)C(C)CCC2C(C)(C)CCCC21C)COC(C)=O (stereo unspecified)	x	x	x	-0.6	x	x	x	x
COc1ccc(S(=O)(=O)N(C)C[C@@H]2Oc3c(NC(=O)Nc4cccc5ccccc45)cccc3C(=O)N([C@H](C)CO)C[C@@H]2C)cc1	10.6	-92.0*	125.8*	-0.5	u	64.9	33.4	30.2*
COc1ccc(-c2ccc([C@H]3[C@H]4CN(S(=O)(=O)c5cccs5)CCCCN4[C@H]3CO)cc2)cc1	-0.2	-17.9	113.5*	x	107.6*	94.2	-8.5	7.9
C[C@@H]1CN([C@H](C)CO)S(=O)(=O)c2ccc(C#Cc3ccc(F)cc3)cc2O[C@H]1CN(C)C(=O)NC1CCCCC1	-1.6	-58.8	87.2	x	x	x	x	x
Cn1c(SCC(=O)c2ccc([N+](=O)[O-])cc2)nnc1-c1cccs1	x	x	x	0.3	x	x	x	x
COc1ccc(NC(=O)C(=O)NCCCO)c(OC)c1	x	x	x	-0.1	x	x	x	x
COc1ccc(-c2ccc([C@H]3[C@H](C#N)N(C(=O)NC4CCCC4)[C@H]3CO)cc2)cc1	x	-34.8	u	x	80.0	28.2	12.8	24.7

High-throughput results (PubChem)
